Active and inactive are the calls of the source. The calls are words filed in the database; no cut-off is given here.
How the values were obtained:
Escherichia coli [1] = experiment: Inhibition of glutaminase activity of Escherichia coli asparagine synthetase B at 0.1 mM using L-glutamine as substrate after 30 to 120 mins in presence of L-glutamate dehydrogenase and NAD+
How it was run: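 Enzyme (60 µg) preincubated at 30 °C with inhibitor in 100 mM Tris-HCl pH 7.5, 8 mM MgCl2, 100 mM NaCl, 0.5 mM DTT. Aliquots taken at 30 and 120 min. Glutaminase reaction: 100 mM EPPS pH 8, 20 mM L-Gln, 37 °C for 10 min, then TCA quench. Glutamate read as NADH via glutamate dehydrogenase in glycine–hydrazine pH 9 with ADP and NAD+.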

[2] = Cytotoxicity against CHL cells assessed as structural aberrations at 0.05 ug/ml after 24 hrs by Giemsa-staining-based microscopic analysis; type: toxicity, cell-based, Cricetulus griseus; conditions: chinese hamster
[3] = Cytotoxicity against CHL cells assessed as chromatid gap at 0.05 ug/ml after 24 hrs by Giemsa-staining-based microscopic analysis; type: toxicity, cell-based, Cricetulus griseus; conditions: chinese hamster
[4] = Cytotoxicity against CHL cells assessed as number of cells with numerical aberrations at 0.05 ug/ml preincubated for 6 hrs followed by 18 hrs incubation in fresh medium in absence of S9 fraction by Giemsa-staining-based microscopic analysis relative to control; type: toxicity, cell-based, Cricetulus griseus; conditions: chinese hamster
[5] = Cytotoxicity against CHL cells assessed as structural aberrations at 0.05 ug/ml preincubated for 6 hrs followed by 18 hrs incubation in fresh medium in absence of S9 fraction by Giemsa-staining-based microscopic analysis; type: toxicity, cell-based, Cricetulus griseus; conditions: chinese hamster
[6] = Cytotoxicity against CHL cells assessed as chromatid gap at 0.05 ug/ml preincubated for 6 hrs followed by 18 hrs incubation in fresh medium in absence of S9 fraction by Giemsa-staining-based microscopic analysis; type: toxicity, cell-based, Cricetulus griseus; conditions: chinese hamster
[7] = Cytotoxicity against CHL cells assessed as number of cells with numerical aberrations at 0.05 ug/ml after 24 hrs by Giemsa staining-based microscopic analysis relative to control; type: toxicity, cell-based, Cricetulus griseus; conditions: chinese hamster
Homo sapiens = species on record: Homo sapiens; experiment: Irreversible inhibition of human GGT using gamma-Glu-AMC as substrate assessed as association rate constant by […] analysis
How it was run: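 The enzyme source was a commercial human GGT preparation carrying bovine serum albumin as stabilizer (GGT <1% of protein). Hydrolytic activity was followed with γ-Glu-AMC as substrate. Irreversible inactivation was expressed as kon, the second-order rate constant for the inhibitor–enzyme reaction.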

Escherichia coli K-12 = experiment: Irreversible inhibition of Escherichia coli K-12 SH642 GGT using gamma-Glu-AMC as substrate assessed as association rate constant by […] analysis
How it was run: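 GGT was purified from the periplasmic fraction of recombinant E. coli K-12 SH642. Hydrolytic activity was followed with γ-Glu-AMC as substrate. Irreversible inactivation was expressed as kon, the second-order rate constant for the inhibitor–enzyme reaction.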

[8] = Hydrolytic stability of the compound in D2O assessed as formation of monomethyl phosphonate and phenol at 23 degC after 28 days by 31P NMR spectroscopy; type: physicochemical; conditions: 672 h
Salmonella typhimurium [9] = experiment: Genotoxicity in Salmonella typhimurium TA1537 assessed as number of revertant colonies per plate at 80 ug/plate after 20 mins in absence of S9 fraction by Ames test (reference value: 9); type: toxicity, organism-based; conditions: salmonella enterica subsp. enterica serovar typhimurium
Salmonella typhimurium [10] = experiment: Genotoxicity in Salmonella typhimurium TA98 assessed as number of revertant colonies per plate at 1 ug/plate after 20 mins in absence of S9 fraction by Ames test (reference value: 21); type: toxicity, organism-based; conditions: salmonella enterica subsp. enterica serovar typhimurium
Salmonella typhimurium [11] = experiment: Genotoxicity in Salmonella typhimurium TA1535 assessed as number of revertant colonies per plate at 2 ug/plate after 20 mins in presence of S9 fraction by Ames test (reference value: 13); type: toxicity, organism-based; conditions: salmonella enterica subsp. enterica serovar typhimurium
Salmonella typhimurium [12] = experiment: Genotoxicity in Salmonella typhimurium TA98 assessed as number of revertant colonies per plate at 0.5 ug/plate after 20 mins in presence of S9 fraction by Ames test (reference value: 26); type: toxicity, organism-based; conditions: salmonella enterica subsp. enterica serovar typhimurium
Escherichia coli [13] = experiment: Genotoxicity in Escherichia coli WP2uvrA assessed as number of revertant colonies per plate at 10 ug/plate after 20 mins in presence of S9 fraction by Ames test (reference value: 26); type: toxicity; conditions: s9, 20 min
Salmonella typhimurium [14] = experiment: Genotoxicity in Salmonella typhimurium TA1537 assessed as number of revertant colonies per plate at 2 ug/plate after 20 mins in presence of S9 fraction by Ames test (reference value: 15); type: toxicity, organism-based; conditions: salmonella enterica subsp. enterica serovar typhimurium
Salmonella typhimurium [15] = experiment: Genotoxicity in Salmonella typhimurium TA100 assessed as number of revertant colonies per plate at 1 ug/plate after 20 mins in presence of S9 fraction by Ames test (reference value: 142); type: toxicity, organism-based; conditions: salmonella enterica subsp. enterica serovar typhimurium
[16] = Hydrolytic stability of the compound in D2O assessed as formation of monomethyl phosphonate and phenol at 23 degC up to 28 days by 31P NMR spectroscopy; type: physicochemical; conditions: 672 h
[17] = Cytotoxicity against CHL cells assessed as number of cells with numerical aberrations at 20 ug/ml preincubated for 6 hrs followed by 18 hrs incubation in fresh medium in presence of S9 fraction by Giemsa staining-based microscopic analysis relative to control; type: toxicity, cell-based, Cricetulus griseus; conditions: chinese hamster
[18] = Cytotoxicity against CHL cells assessed as structural aberrations at 20 ug/ml preincubated for 6 hrs followed by 18 hrs incubation in fresh medium in presence of S9 fraction by Giemsa-staining-based microscopic analysis; type: toxicity, cell-based, Cricetulus griseus; conditions: chinese hamster
[19] = Cytotoxicity against CHL cells assessed as chromatid gap at 20 ug/ml preincubated for 6 hrs followed by 18 hrs incubation in fresh medium in presence of S9 fraction by Giemsa-staining-based microscopic analysis; type: toxicity, cell-based, Cricetulus griseus; conditions: chinese hamster

N[C@H](C(=O)O)[C@@H]1CC(Cl)=NO1
inhibition (Escherichia coli [1]): Active

CO[C@@]12[C@H](COC(N)=O)C3=C(C(=O)C(C)=C(N)C3=O)N1C[C@@H]1N[C@@H]12 [MITOMYCIN]
Activity [2]: 40%
Activity [3]: 0%
Activity [4]: 2%
Activity [5]: 40%
Activity [6]: 3%
Activity [7]: 0%

COP(=O)(CCC(N)C(=O)O)Oc1cccc(C(=O)O)c1 (mixture of isomers)
K (Homo sapiens): 1.6 M⁻¹ s⁻¹
K (Escherichia coli K-12): 450 M⁻¹ s⁻¹

COP(=O)(CCC(N)C(=O)O)Oc1cccc([N+](=O)[O-])c1 (mixture of isomers)
K (Homo sapiens): 49 M⁻¹ s⁻¹
K (Escherichia coli K-12): 5100 M⁻¹ s⁻¹
Stability [8]: Unstable

COP(=O)(CCC(N)C(=O)O)Oc1cccc(CC(N)=O)c1 (mixture of isomers)
K (Homo sapiens): 1.9 M⁻¹ s⁻¹
K (Escherichia coli K-12): 400 M⁻¹ s⁻¹

CCOC(=O)Cc1cccc(OP(=O)(CCC(N)C(=O)O)OC)c1 (mixture of isomers)
K (Homo sapiens): 1.2 M⁻¹ s⁻¹
K (Escherichia coli K-12): 120 M⁻¹ s⁻¹

COP(=O)(CCC(N)C(=O)O)Oc1ccccc1 (stereo not drawn)
K (Homo sapiens): 0.4 M⁻¹ s⁻¹
K (Escherichia coli K-12): 120 M⁻¹ s⁻¹

Nc1c2ccccc2nc2ccccc12 [AMINACRINE]
Activity (Salmonella typhimurium [9]): 320

O=[N+]([O-])c1ccc2c(c1)Cc1ccccc1-2 [2-NITROFLUORENE]
Activity (Salmonella typhimurium [10]): 442

COP(=O)(CCC(N)C(=O)O)Oc1cccc(CCC(=O)O)c1 (mixture of isomers)
K (Homo sapiens): 7.7 M⁻¹ s⁻¹
K (Escherichia coli K-12): 71 M⁻¹ s⁻¹

Nc1ccc2cc3ccccc3cc2c1 [2-AMINOANTHRACENE]
Activity (Salmonella typhimurium [11]): 299
Activity (Salmonella typhimurium [12]): 421
Activity (Escherichia coli [13]): 495
Activity (Salmonella typhimurium [14]): 154
Activity (Salmonella typhimurium [15]): 694

COP(=O)(CCC(N)C(=O)O)Oc1ccc(C(=O)O)cc1 (mixture of isomers)
K (Homo sapiens): 5.2 M⁻¹ s⁻¹
K (Escherichia coli K-12): 3200 M⁻¹ s⁻¹

NC(CCP(=O)(Oc1ccccc1)Oc1cccc(CC(=O)O)c1)C(=O)O (mixture of isomers)
K (Homo sapiens): 40 M⁻¹ s⁻¹

COP(=O)(CCC(N)C(=O)O)Oc1ccc(CC(=O)O)cc1 (stereo not drawn)
K (Homo sapiens): 0.33 M⁻¹ s⁻¹
K (Escherichia coli K-12): 210 M⁻¹ s⁻¹
Stability [16]: Stable

NC(CCP(=O)(Oc1ccccc1)Oc1ccccc1)C(=O)O (racemic)
K (Homo sapiens): 0.41 M⁻¹ s⁻¹
K (Escherichia coli K-12): 27.8 M⁻¹ s⁻¹

c1ccc2c(c1)cc1ccc3cccc4ccc2c1c34 [BENZO[DEF]CHRYSENE]
Activity [17]: 1%
Activity [18]: 46%
Activity [19]: 6%

Reference: ChEMBL document CHEMBL3856258, “Phosphonate-based irreversible inhibitors of human γ-glutamyl transpeptidase (GGT). GGsTop is a non-toxic and highly selective inhibitor with critical electrostatic interaction with an active-site residue Lys562 for enhanced inhibitory activity” (Bioorg Med Chem, 2016)
